NR2E3 ag-1: agonists of human NR2E3 nuclear receptor | Q9Y5X4 | CHO-S Gal4-NCOR/VP16-NR2E3 two-hybrid, luciferase | inhibition of corepressor binding, % at 3.98 µM | 0.35% of 360,000 active | AID 602229;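 active = inhibition above the mean of all tested compounds plus 3 SD, cut at about 70% in these data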;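 also: higher means lower luciferase signal from less NR2E3 corepressor binding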
NR2E3 ag-2: activates human photoreceptor nuclear receptor NR2E3. GST-NR2E3/biotin-RetCOR TR-FRET, 1536-well. inhibition of corepressor binding, % at 4.78 µM. 0.12% of 320,000 active. AID 2300;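 active = percent inhibition above the cutoff of mean plus 3 SD of all tested compounds, set per screening campaign, cut at about 20% in these data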
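system = GST-tagged NR2E3 plus biotinylated RetCOR corepressor | input = 1.35 nM GST-NR2E3 | also added = 7 nM biotin-RetCOR | schedule = 5 h incubation at 4 °C | measured by = TR-FRET with europium anti-GST and streptavidin-D2, 340 nm excitation | read-out = percent loss of FRET ratio relative to control wells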
NR1D1 modulator: Rev-erb alpha (human) modulation; Rev-erbα–FITC-DNA binding, fluorescence polarization, 90 min; activity, % at 10 µM; 0.79% of 370,000 active; AID 1259318; P20393;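 active = activity above about 14%, limit read from the data; passing the limit was not always enough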
Target sequence (P20393 whole entry, looked up): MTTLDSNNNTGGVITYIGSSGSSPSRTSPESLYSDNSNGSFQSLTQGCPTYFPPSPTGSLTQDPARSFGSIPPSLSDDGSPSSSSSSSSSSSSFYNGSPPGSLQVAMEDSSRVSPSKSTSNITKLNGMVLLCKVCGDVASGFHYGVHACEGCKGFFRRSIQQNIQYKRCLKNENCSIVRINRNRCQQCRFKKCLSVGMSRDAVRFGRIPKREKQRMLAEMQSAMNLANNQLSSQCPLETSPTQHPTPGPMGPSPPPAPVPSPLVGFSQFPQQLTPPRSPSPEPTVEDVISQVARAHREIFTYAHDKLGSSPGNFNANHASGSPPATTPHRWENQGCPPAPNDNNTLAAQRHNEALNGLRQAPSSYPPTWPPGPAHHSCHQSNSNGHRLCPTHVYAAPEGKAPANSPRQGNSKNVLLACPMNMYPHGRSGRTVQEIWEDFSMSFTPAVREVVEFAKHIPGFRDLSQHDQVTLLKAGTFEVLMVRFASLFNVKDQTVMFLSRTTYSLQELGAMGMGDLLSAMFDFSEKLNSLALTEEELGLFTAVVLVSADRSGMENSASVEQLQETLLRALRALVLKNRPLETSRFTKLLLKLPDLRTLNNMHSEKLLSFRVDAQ
PG9 binder: small molecules binding HIV-1 gp120 antibody PG9. 0.43% of 360,000 active. TR-FRET gp120-PG9 antibody binding. inhibition, % at 6.7 µM; in the data active = inhibition above about 8.5%
Rev-erbA confirm: Rev-erb alpha (human) modulation, hit confirmation; shares compounds with NR1D1 modulator; AID 1259319; 61% of 3,000 active; activation, % at 25 µM; Rev-erb alpha FITC-DNA binding, fluorescence polarization, 90 min;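 active = activation at or above a set limit, or at least 3 SD above the negative control mean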
RORg DNA counter: RORgamma DNA-binding activity, dose-response counter-screen. shares compounds with NR1D1 modulator. purified RORgamma protein-FITC-DNA binding, fluorescence polarization. IC50, µM. 8% of 910 active. AID 1259320;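 active = Compounds whose fitted half-maximal concentration for disrupting protein-DNA binding is below 10 micromolar; the record names Rev-erb in its text, so the target is in doubt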
Hits are given with their value; - = inactive; . = not tested or not shown. A selection: hits, their analogues and other compounds. The true share with any hit is near 1.5%.

SMILES | NR2E3 ag-1 | NR2E3 ag-2 | NR1D1 modulator | PG9 binder | Rev-erbA confirm | others
COc1ccc(C(=O)OCc2cc3cccc(C)c3[nH]c2=O)cc1 | - | - | 58.6 | - | 26.5
CCCC1CCC2(CC1)CCC2OC(=S)Nc1cccc(I)c1 (stereo not given) | . | . | - | . | .
O=C(/C=C1\OCc2ccccc21)c1ccccc1 | . | . | 13 | - | -
CCCn1nc(NC(=O)CC(C)C)c2cc3cccc(C)c3nc21 | - | - | - | - | .
Cc1ccc(-c2nnc(SCC(=O)Nc3ccc(S(=O)(=O)N4CCCCCC4)cc3)o2)cc1 | - | - | - | - | .
Cc1ccc(C)c(S(=O)(=O)Nc2ccc(C(=O)N3CC(C)OC(C)C3)cc2)c1 (stereo not given) | - | - | - | - | .
COc1cc(NC(=O)CSc2nc3ccccc3cc2C)c(C(=O)O)cc1OC | - | - | - | - | .
CCCc1nc2ccccc2c(=O)n1CC(=O)c1ccccc1 | - | - | - | - | .
Cc1ccc(-n2c(C)nc3c(cnn3-c3ccc(C)c(C)c3)c2=O)cc1C | - | - | - | - | .
COc1ccc(CNC(=O)c2ccc(CS(=O)(=O)c3ccc(Br)cc3)o2)cc1 | - | - | - | - | .
CCn1cc(C(=O)NCCc2ccccc2C)c(=O)c2ccc(C)nc21 | - | . | 43.6 | - | 51.9 | RORg DNA counter=3.77
O=C(NC1CCCCCC1)c1cc2ccccc2oc1=O | - | - | - | - | .
CSc1nnc2c3cc(F)ccc3n(Cc3ccccc3)c2n1 | - | - | 59 | - | 47 | RORg DNA counter=-
Cc1cccc(NC2CCCCC2NS(=O)(=O)c2ccccc2)c1 (stereo not given) | - | . | - | - | .
O=C(CSc1nc(-c2ccco2)cc(C(F)(F)F)n1)NC1CCCCCCC1 | - | - | 25 | - | -
O=C(O)CC(S)C(=O)O (stereo not given) | . | . | - | . | .
CO/N=C(\C(=O)N[C@H]1C(=O)N2C(C(=O)OCOC(=O)C(C)(C)C)=C(/C=C\c3scnc3C)CSC12)c1csc(N)n1 (stereo not given in full) | . | . | - | . | .
CCOC(=O)[C@](C)(N)Cc1ccc(O)c(O)c1 | . | . | - | . | .
O=C(c1ccc2c(=O)n(Cc3ccccc3Cl)c(=S)[nH]c2c1)N1CCOCC1 | - | - | 31.8 | - | 26.9
CCOC(=O)Cn1cc(CN2C(C(=O)OC)CN(Cc3ccc(F)cc3)CCS2(=O)=O)nn1 (stereo not given) | . | . | - | . | .
Cn1cc(C(=O)NC2CCCCCC2)c(=O)c2cc(S(=O)(=O)N3CCCC3)ccc21 | - | - | 32.1 | - | 17.8
Brc1cc2c(cc1-c1nc3ccccc3s1)OCO2 | - | - | 28 | - | -
CN(Cc1nc2ccccc2c(=O)[nH]1)C(=O)c1cc(-c2ccc(Br)cc2)nc2ccccc12 | - | . | 36 | - | 23
CC1(Cc2ccccc2Cl)C(=O)Nc2ccc(OC(F)(F)F)cc21 (stereo not given) | - | . | 35.5 | - | 45.0 | RORg DNA counter=-
OC[C@@H](O)[C@H](O[C@@H]1O[C@H](CO)[C@H](O)[C@H](O)[C@H]1O)[C@H](O)[C@@H](O)CO | . | . | - | . | .
SMILES | NR2E3 ag-1 | NR2E3 ag-2 | NR1D1 modulator | PG9 binder | Rev-erbA confirm | others
CC1(C)CC2CC(C)(CN2C(=O)c2cc(-c3ccccc3)on2)C1 (stereo not given) | - | - | 28.9 | - | -
CCN(CC)c1ccc(S(=O)(=O)N2CCCCC2)cc1NC(=O)C1CSC2(C)CCC(=O)N12 (stereo not given) | - | - | 22.8 | - | 21.7
Cc1ccc(C=C2C=C(c3ccccc3)OC2=O)cc1 | - | . | - | - | .
O=c1c2cc3cc4c(cc3nc2ncn1Cc1cccnc1)OCO4 | . | . | - | . | .
Cc1cc(C)c(NC(=O)CN(CC(=O)O)CC(=O)O)c(C)c1Br | . | . | - | . | .
CCCc1nc(SCC(=O)Nc2nccs2)c2ccccc2n1 | - | - | - | - | .
Cc1ccccc1CNS(=O)(=O)c1c(C(=O)N2CCCC2)c(C)n(C)c1C | - | - | - | - | .
CCCn1c(C)cc(C(=O)COc2ccc(C)nc2[N+](=O)[O-])c1C | - | - | - | - | .
COC(=O)c1c(NC(=O)c2ccccc2)sc(C(=O)c2ccccc2)c1C | - | - | 27 | - | -
Cc1nc(SCC(=O)NCc2ccccc2)c2oc3ccccc3c2n1 | - | - | 44 | - | 189 | RORg DNA counter=-
COc1ccc(CCNC(=O)Nc2ccc3c(c2)[C@@]2(CC(=O)N(CC(C)C)C2c2ccccc2)C(=O)N3C)cc1OC (stereo not given in full) | . | . | - | . | .
N#CCCn1cc(/C=C(\C#N)c2nc3ccccc3s2)c(-c2ccc(F)cc2)n1 | - | - | 45 | - | 35
COc1cc(NC(=O)c2cc(C)on2)c(OC)cc1Cl | . | . | - | . | .
O=C(CSc1nnc(-c2cccnc2)n1-c1ccccc1)Nc1ccc(OCc2ccccc2)cc1 | . | . | - | . | .
CCc1nc(SCC(=O)Nc2nccs2)c2oc3ccccc3c2n1 | - | - | 15 | - | 18
COc1ccc(Cl)cc1-c1cc(C(=O)Nc2ccc(F)cc2)[nH]n1 | - | . | 67 | - | 48 | RORg DNA counter=-
COc1ccc(/C=C2/SC(=O)N(CCC(=O)Nc3ccccc3)C2=O)cc1OC | - | - | 23.9 | - | 31.2 | RORg DNA counter=-
CCCc1cc(=O)oc2cc(OCC(=O)N3CCc4ccccc43)ccc12 | - | - | 20.9 | - | -
Cc1c(C(C)C)c(=O)n(-c2ccc(S(=O)(=O)N3CCOCC3)cc2)n1C | - | - | - | - | .
C[C@H](Cc1cc2c(c(C(N)=O)c1)N(CCCO)CC2)NCCOc1ccccc1OCC(F)(F)F | . | . | - | . | .
COC(=O)c1cc(OC)c(OC)cc1NC(=S)N1CCOCC1 | - | . | - | - | .
CCn1ccnc1[C@@H]1C[C@H]2CN(Cc3ccccc3OC)C(=O)[C@]23CCCN13 | - | - | 24.5 | - | -
O=C(NC1CCCCN(Cc2cccc(C(F)(F)F)c2)C1=O)C1C2CC3CC(C2)CC1C3 (stereo not given) | . | . | - | . | .
CCCc1nc(SCC(=O)NC2CC2)c2c(C)c(C)sc2n1 | - | - | 22 | - | -
CCOc1cc(/C=C2/C(=N)N3C=CSC3=NC2=O)ccc1OCCCOc1ccccc1C | - | - | 18.4 | - | -
O=C(OC12CCCN(C1)/C(=C/c1ccccc1)C2)C1CCCC1 (stereo not given) | . | . | - | . | .
Cc1onc(-c2c(F)cccc2Cl)c1C(=O)Nc1sc2c(c1C#N)CCC(C(C)(C)C)C2 (stereo not given) | - | - | 27 | - | 20
COc1ccc(CN2CCN(c3cc(C)nc4c5c(C)cc(C)nc5nn34)CC2)cc1F | - | - | - | - | .
COc1ccccc1CNC(=O)CSc1nc(N)c(C#N)c(-c2cccs2)c1C#N | - | - | 35.1 | - | 24.6
CCCC1CCC2(CCCN2CCOC(=S)Nc2ccccc2)CC1 (stereo not given) | . | . | - | . | .
